Laboratory results published in ChEMBL document CHEMBL1126179, “Synthesis and anti-HIV activity of isonucleosides” (J Med Chem, 1992).

Key:
[1] = In vitro cytotoxicity against uninfected ATH-8 (human T-cell) cell line.; type: functional; settings: read-out: CD50 (the source's name)
Procedure, shortened: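 Uninfected ATH-8 cells; the value is the dose that reduces viability by 50%. Concentrations tested up to […].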

[2] = In vitro effective dose which provides 50% protection of ATH-8 cells against the cytopathic effect of HIV; type: functional; settings: Homo sapiens, read-out: ED50 (the source's name)
Procedure, shortened: (§1)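 ATH-8 cells infected with HIV-1 (HTLV-III_B strain) and read as the dose giving 50% protection against viral cytopathic effect. Reported as a range from ≥3 experiments, each including a standard such as AZT.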

[3] = In vitro effective dose which provides 50% protection of ATH-8 cells against the cytopathic effect of HIV; range 5-15 uM; type: functional; settings: Homo sapiens, read-out: ED50 (the source's name); procedure, shortened: as §1
[4] = tested on: Human immunodeficiency virus 1; experiment: Concentration required to inhibit HIV replication by 50%; type: functional, organism-based
Procedure, shortened: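 Human PBM from a normal donor, isolated by Ficoll-Hypaque and stimulated with PHA (5 μg/mL) for 24 h in RPMI 1640/15% FBS/IL-2. Cells plated at 5 × 10⁵ per well and infected with 20 TCID₅₀ of AZT-resistant patient isolate HIV-1 ERS 205pre, with drug added. Incubated at 37 °C for 7 days; half the medium and drug replaced on day 4. Day-7 supernatant p24 gag measured by radioimmunoassay.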

[5] = In vitro effective dose which provides 50% protection of ATH-8 cells against the cytopathic effect of HIV; range 10-50 uM; type: functional; settings: Homo sapiens, read-out: ED50 (the source's name); procedure, shortened: as §1
[6] = In vitro effective dose which provides 50% protection of ATH-8 cells against the cytopathic effect of HIV; range 5-10 uM; type: functional; settings: Homo sapiens, read-out: ED50 (the source's name)
[7] = In vitro effective dose which provides 50% protection of ATH-8 cells against the cytopathic effect of HIV; Range 5-10 uM; type: functional; settings: Homo sapiens, read-out: ED50 (the source's name)

## Nc1ccn([C@H]2CO[C@@H](CO)C2)c(=O)n1
[1]
  CC50: > 100 µM
[2]
  EC50: > 100 µM

## Nc1ncnc2c1ncn2[C@H]1CO[C@@H](CO)C1
[1]
  CC50: > 100 µM
[3]
  EC50: 5 µM
[4]
  IC50: 8.2 µM

## Nc1nc(O)c2ncn([C@H]3CO[C@@H](CO)C3)c2n1
[1]
  CC50: > 500 µM
[4]
  IC50: 17.5 µM
[5]
  EC50: 10 µM

## Cc1cn([C@H]2CO[C@@H](CO)C2)c(=O)[nH]c1=O
[1]
  CC50: > 100 µM
[2]
  EC50: > 100 µM

## O=c1[nH]cnc2c1ncn2[C@H]1CC[C@@H](CO)O1 [DIDANOSINE]
[4]
  IC50: 1.28 µM

## OC[C@H]1C[C@@H](n2cnc3c(O)ncnc32)CO1
[1]
  CC50: > 100 µM
[2]
  EC50: > 100 µM

## Nc1ncnc2c1ncn2[C@H]1CC[C@@H](CO)O1
[1]
  CC50: > 200 µM
[6]
  EC50: 5 µM

## Nc1nc(O)c2ncn([C@H]3CC[C@@H](CO)O3)c2n1
[1]
  CC50: > 200 µM
[7]
  EC50: 5 µM
